Data reported in ChEMBL document CHEMBL1914423, “New imidazo[2,1-b]thiazole derivatives: synthesis, in vitro anticancer evaluation, and in silico studies” (Eur J Med Chem, 2011).

Key:
Format in all cases: functional
SK-MEL-5 = experiment: Anticancer activity against human SK-MEL-5 cells assessed as cell growth at 10^-5 M after 48 hrs by SRB assay; conditions: SK-MEL-5, 48 h, read-out: Activity
CCRF-CEM = experiment: Anticancer activity against human CCRF-CEM cells assessed as cell growth at 10^-5 M after 48 hrs by SRB assay; conditions: read-out: Activity
Method in brief: (§1)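 NCI-60 single-dose screen at one concentration. Cells grown in RPMI 1640 with 5% FBS and 2 mM L-glutamine, plated at 5000–40,000 cells/well, and pre-incubated 24 h at 37 °C in 5% CO2 before DMSO-dissolved drug was added. Cells fixed with TCA, SRB-stained, absorbance read at 515 nm. Percent growth calculated against time-zero and untreated control plates.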

HOP-92 = experiment: Anticancer activity against human HOP92 cells assessed as cell growth at 10^-5 M after 48 hrs by SRB assay; conditions: HOP-92, 48 h, read-out: Activity; method in brief: as §1
LOX IMVI = experiment: Anticancer activity against human LOXIMVI cells assessed as cell growth at 10^-5 M after 48 hrs by SRB assay; conditions: read-out: Activity; method in brief: as §1
SNB-19 = experiment: Anticancer activity against human SNB19 cells assessed as cell growth at 10^-5 M after 48 hrs by SRB assay; conditions: SNB-19, 48 h, read-out: Activity
COLO 205 = experiment: Anticancer activity against human COLO205 cells assessed as cell growth at 10^-5 M after 48 hrs by SRB assay; conditions: COLO 205, 48 h, read-out: Activity; method in brief: as §1
786-0 = experiment: Anticancer activity against human 786-0 cells assessed as cell growth at 10^-5 M after 48 hrs by SRB assay; conditions: 786-0, 48 h, read-out: Activity; method in brief: as §1
KM12 = experiment: Anticancer activity against human KM12 cells assessed as cell growth at 10^-5 M after 48 hrs by SRB assay; conditions: KM12, 48 h, read-out: Activity; method in brief: as §1
SF-268 = experiment: Anticancer activity against human SF268 cells assessed as cell growth at 10^-5 M after 48 hrs by SRB assay; conditions: SF-268, 48 h, read-out: Activity
SNB-75 = experiment: Anticancer activity against human SNB75 cells assessed as cell growth at 10^-5 M after 48 hrs by SRB assay; conditions: SNB-75, 48 h, read-out: Activity
Method in brief: (§2)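 NCI-60 single-dose screen: cells in RPMI 1640 with 5% FBS and 2 mM L-glutamine, plated at 5000–40,000 cells/well by doubling time, and preincubated 24 h at 37 °C. Compound given at one concentration from DMSO stock. Cells TCA-fixed and SRB-stained, absorbance at 515 nm. Percent growth relative to time-zero and untreated controls; inhibition % = 100 − growth %.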

MDA-MB-468 = experiment: Anticancer activity against human MDA-MB-468 cells assessed as cell growth at 10^-5 M after 48 hrs by SRB assay; conditions: MDA-MB-468, 48 h, read-out: Activity
SF-295 = experiment: Anticancer activity against human SF295 cells assessed as cell growth at 10^-5 M after 48 hrs by SRB assay; conditions: SF-295, 48 h, read-out: Activity
SK-MEL-2 = experiment: Anticancer activity against human SK-MEL-2 cells after 48 hrs by SRB assay; conditions: SK-MEL-2, 48 h; for CC50: read-out: LC50 (the source's name)
NCI-H460 = experiment: Anticancer activity against human NCI-H460 cells assessed as cell growth at 10^-5 M after 48 hrs by SRB assay; conditions: NCI-H460, 48 h, read-out: Activity
SR = experiment: Anticancer activity against human SR cells assessed as cell growth at 10^-5 M after 48 hrs by SRB assay; conditions: read-out: Activity; method in brief: as §2
A549 = experiment: Anticancer activity against human A549 cells assessed as cell growth at 10^-5 M after 48 hrs by SRB assay; conditions: A549, 48 h, read-out: Activity; method in brief: as §1
EKVX = experiment: Anticancer activity against human EKVX cells assessed as cell growth at 10^-5 M after 48 hrs by SRB assay; conditions: read-out: Activity; method in brief: as §1
PC-3 = experiment: Anticancer activity against human PC3 cells assessed as cell growth at 10^-5 M after 48 hrs by SRB assay; conditions: PC-3, 48 h, read-out: Activity
SK-OV-3 = experiment: Anticancer activity against human SKOV3 cells assessed as cell growth at 10^-5 M after 48 hrs by SRB assay; conditions: SK-OV-3, 48 h, read-out: Activity
MCF7 = experiment: Anticancer activity against human MCF7 cells assessed as cell growth at 10^-5 M after 48 hrs by SRB assay; conditions: MCF7, 48 h, read-out: Activity; method in brief: as §1
HCT-15 = experiment: Anticancer activity against human HCT15 cells assessed as cell growth at 10^-5 M after 48 hrs by SRB assay; conditions: HCT-15, 48 h, read-out: Activity; method in brief: as §1
A498 = experiment: Anticancer activity against human A498 cells assessed as cell growth at 10^-5 M after 48 hrs by SRB assay; conditions: A498, 48 h, read-out: Activity; method in brief: as §1
K562 = experiment: Anticancer activity against human K562 cells assessed as cell growth at 10^-5 M after 48 hrs by SRB assay; conditions: K562, 48 h, read-out: Activity; method in brief: as §1
NCI/ADR-RES = experiment: Anticancer activity against human NCI/ADR-RES cells assessed as cell growth at 10^-5 M after 48 hrs by SRB assay; conditions: read-out: Activity
NCI-H23 = experiment: Anticancer activity against human NCI-H23 cells assessed as cell growth at 10^-5 M after 48 hrs by SRB assay; conditions: NCI-H23, 48 h, read-out: Activity
DU-145 = experiment: Anticancer activity against human DU145 cells assessed as cell growth at 10^-5 M after 48 hrs by SRB assay; conditions: DU-145, 48 h, read-out: Activity; method in brief: as §1
OVCAR-5 = experiment: Anticancer activity against human OVCAR5 cells assessed as cell growth at 10^-5 M after 48 hrs by SRB assay; conditions: OVCAR-5, 48 h, read-out: Activity
NCI-H226 = experiment: Anticancer activity against human NCI-H226 cells assessed as cell growth at 10^-5 M after 48 hrs by SRB assay; conditions: NCI-H226, 48 h, read-out: Activity
OVCAR-8 = experiment: Anticancer activity against human OVCAR8 cells assessed as cell growth at 10^-5 M after 48 hrs by SRB assay; conditions: OVCAR-8, 48 h, read-out: Activity
U-251 = experiment: Anticancer activity against human U251 cells assessed as cell growth at 10^-5 M after 48 hrs by SRB assay; conditions: U-251, 48 h, read-out: Activity; method in brief: as §2
HOP-62 = experiment: Anticancer activity against human HOP62 cells assessed as cell growth at 10^-5 M after 48 hrs by SRB assay; conditions: HOP-62, 48 h, read-out: Activity; method in brief: as §1
NCI-H522 = experiment: Anticancer activity against human NCI-H522 cells after 48 hrs by SRB assay; conditions: NCI-H522, 48 h; for CC50: read-out: LC50 (the source's name)

Compound | growth at 10 µM (SK-MEL-5) [%] | growth at 10 µM (CCRF-CEM) [%] | growth at 10 µM (HOP-92) [%] | growth at 10 µM (LOX IMVI) [%] | growth at 10 µM (SNB-19) [%] | growth at 10 µM (COLO 205) [%] | growth at 10 µM (786-0) [%] | growth at 10 µM (KM12) [%] | growth at 10 µM (SF-268) [%] | growth at 10 µM (SNB-75) [%] | growth at 10 µM (MDA-MB-468) [%] | growth at 10 µM (SF-295) [%] | growth at 10 µM (NCI-H460) [%] | growth at 10 µM (SR) [%] | growth at 10 µM (A549) [%] | growth at 10 µM (EKVX) [%] | growth at 10 µM (PC-3) [%] | growth at 10 µM (SK-OV-3) [%] | growth at 10 µM (MCF7) [%] | growth at 10 µM (HCT-15) [%] | further results
O=C(NCCNc1nccc(-c2c(-c3cccc(O)c3)nc3sccn23)n1)Nc1cccc(C(F)(F)F)c1 | 53.5 | 23.1 | 54.5 | 64.5 | 89.5 | 53.2 | 79.4 | 14.1 | 26.2 | 66.2 | -40.6 | 75.5 | 80.1 | 59.2 | 39.3 | 91.2 | 26.7 | 85 | 55.6 | 84.7 | GI50 (SK-MEL-2): 2.8 µM; TGI (SK-MEL-2): 6.07 µM; CC50 (SK-MEL-2): 36 µM; growth at 10 µM (A498): 111%; growth at 10 µM (K562): 70.6%; growth at 10 µM (NCI/ADR-RES): 108%; growth at 10 µM (NCI-H23): 96.2%; growth at 10 µM (DU-145): 89%; growth at 10 µM (OVCAR-5): 117%; growth at 10 µM (NCI-H226): 97%; growth at 10 µM (OVCAR-8): 41.1%; growth at 10 µM (U-251): 81.6%; growth at 10 µM (HOP-62): 83.5%; GI50 (NCI-H522): 2.11 µM; TGI (NCI-H522): 5 µM; CC50 (NCI-H522): 20.9 µM
COc1cccc(-c2nc3sccn3c2-c2ccnc(NCCNC(=O)Nc3cccc(C(F)(F)F)c3)n2)c1 | 51.5 | 27 | 92.4 | 44.3 | 74.8 | 57.6 | 65.6 | 33.5 | 62.3 | 71.8 | 39.6 | 37.7 | 45.1 | 38.5 | 44.4 | 61.5 | 32.9 | 78.6 | 54.8 | 45.9 | GI50 (SK-MEL-2): 2.03 µM; TGI (SK-MEL-2): 4.46 µM; CC50 (SK-MEL-2): 9.78 µM; growth at 10 µM (A498): 61.6%; growth at 10 µM (K562): 39.9%; growth at 10 µM (NCI/ADR-RES): 27.2%; growth at 10 µM (NCI-H23): 83.8%; growth at 10 µM (DU-145): 79.8%; growth at 10 µM (OVCAR-5): 103%; growth at 10 µM (NCI-H226): 94.9%; growth at 10 µM (OVCAR-8): 21.3%; growth at 10 µM (U-251): 58.1%; growth at 10 µM (HOP-62): 98.9%; GI50 (NCI-H522): 2.67 µM; TGI (NCI-H522): 8.51 µM; CC50 (NCI-H522): 86.5 µM
O=C(NCCNc1nccc(-c2c(-c3cccc(O)c3)nc3sccn23)n1)c1ccccc1 | 40.2 | 47.3 | 58.6 | 23.2 | 91.1 | 48.5 | 66.5 | 75.9 | 80.7 | 54.4 | 54.7 | 67.4 | 42.4 | 68 | 56.3 | 94.2 | 68.5 | 65.1 | 38.1 | 88.4 | GI50 (SK-MEL-2): 2.94 µM; TGI (SK-MEL-2): 12.9 µM; CC50 (SK-MEL-2): 48.8 µM; growth at 10 µM (A498): 48%; growth at 10 µM (K562): 62.8%; growth at 10 µM (NCI/ADR-RES): 99.7%; growth at 10 µM (NCI-H23): 82.6%; growth at 10 µM (DU-145): 90.5%; growth at 10 µM (OVCAR-5): 90.6%; growth at 10 µM (NCI-H226): 54.5%; growth at 10 µM (OVCAR-8): 66.6%; growth at 10 µM (U-251): 61.9%; growth at 10 µM (HOP-62): 119%; GI50 (NCI-H522): 5.76 µM; TGI (NCI-H522): 25.5 µM; CC50 (NCI-H522): 93.9 µM
COc1cccc(-c2nc3sccn3c2-c2ccnc(NCCNC(=O)c3cccc(C(F)(F)F)c3)n2)c1 | 48.4 | 39.3 | 106 | 54.7 | 102 | 46.1 | 76 | 58.6 | 71 | 85.3 | 71.1 | 54.2 | 74.3 | 63.2 | 56 | 76.2 | 55 | 81.1 | 78.8 | 55.8 | growth at 10 µM (A498): 63.5%; growth at 10 µM (K562): 48.1%; growth at 10 µM (NCI/ADR-RES): 38.4%; growth at 10 µM (NCI-H23): 70.7%; growth at 10 µM (DU-145): 67.7%; growth at 10 µM (OVCAR-5): 97.8%; growth at 10 µM (NCI-H226): 87.5%; growth at 10 µM (OVCAR-8): 40.5%; growth at 10 µM (U-251): 74.5%; growth at 10 µM (HOP-62): 99.5%
